Activity calls are given as the source filed them. No cut-off for these calls is given here.
Legend:
B16-F10 [1] = test: Induction of melanin synthesis in mouse B16F10 cells at 50 uM after 48 hrs by spectrophotometric analysis relative to control; type: functional
In short: (§1)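 B16F10 cells in DMEM with 10% heat-inactivated FBS, penicillin/streptomycin, 37 °C, 5% CO2; 5 × 10^5 cells per well, allowed 24 h, then fresh medium with compound for 48 h. Cells washed in cold PBS, lysed in RIPA on ice 40 min, spun 10,000g 20 min; pellet dissolved in 1 M NaOH, 60 °C 2 h, A405, normalised to protein. Three experiments in duplicate.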

B16-F10 [2] = test: Induction of melanin synthesis in mouse B16F10 cells at 50 uM after 48 hrs by spectrophotometric analysis relative to 8-MOP; type: functional; in short: as §1

Structure (SMILES)	Activity (B16-F10 [1])	fold change (FC) (B16-F10 [2])
Cc1coc2cc3oc(=O)cc(C)c3cc12	Active	–
Cc1cc(=O)oc2c1ccc1occc12	Active	–
Cc1oc2cc3oc(=O)ccc3cc2c1C	Active	–
Cc1cc(=O)oc2cc3oc4c(c3cc12)CCCC4	Active	–
Cc1oc2ccc3ccc(=O)oc3c2c1C	Active	–
Cc1oc2cc3oc(=O)cc(C)c3cc2c1C	Active	–
Cc1cc(=O)oc2cc3occ(-c4ccccc4)c3cc12	Active	–
O=c1ccc2cc3c(-c4ccccc4)coc3cc2o1	Active	–
O=c1ccc2cc3c4c(oc3cc2o1)CCCC4	Active	–
O=c1cc(CO)c2cc3c(cc2o1)oc1ccccc13	Active	–
Cc1coc2cc3oc(=O)ccc3cc12	Active	–
Cc1cc(=O)oc2c1ccc1occ(C)c12	Active	–
O=c1ccc2ccc3occc3c2o1	Active	–
Cc1ccccc1/N=C/c1cc(=O)oc2cc3oc4ccccc4c3cc12	350.5%	3
O=Cc1cc(=O)oc2cc3oc4ccccc4c3cc12	Active	–
Cc1oc2ccc3c(C)cc(=O)oc3c2c1C	Active	–
Cc1ccc(C(=O)OCc2cc(=O)oc3cc4oc5ccccc5c4cc23)cc1	313.1%	3
O=c1ccc2cc3ccoc3cc2o1	Active	–
Cc1coc2ccc3ccc(=O)oc3c12	Active	–
COc1c2occc2cc2ccc(=O)oc12 [METHOXSALEN]	114.5%	–
O=c1ccc2ccc3oc4c(c3c2o1)CCCC4	Active	–

From ChEMBL document CHEMBL3862015, “Synthesis and biological evaluation of furocoumarin derivatives on melanin synthesis in murine B16 cells for the treatment of vitiligo” (2016)
